One molecule from PMC11393732 (RSC Medicinal Chemistry, 2024) can be followed below.

SMILES strings stand for the structures.

In data set [1] the target is T1, KDM3A (Homo sapiens, UniProt Q9Y4C1).
T1 sequence (Q9Y4C1 1-1321): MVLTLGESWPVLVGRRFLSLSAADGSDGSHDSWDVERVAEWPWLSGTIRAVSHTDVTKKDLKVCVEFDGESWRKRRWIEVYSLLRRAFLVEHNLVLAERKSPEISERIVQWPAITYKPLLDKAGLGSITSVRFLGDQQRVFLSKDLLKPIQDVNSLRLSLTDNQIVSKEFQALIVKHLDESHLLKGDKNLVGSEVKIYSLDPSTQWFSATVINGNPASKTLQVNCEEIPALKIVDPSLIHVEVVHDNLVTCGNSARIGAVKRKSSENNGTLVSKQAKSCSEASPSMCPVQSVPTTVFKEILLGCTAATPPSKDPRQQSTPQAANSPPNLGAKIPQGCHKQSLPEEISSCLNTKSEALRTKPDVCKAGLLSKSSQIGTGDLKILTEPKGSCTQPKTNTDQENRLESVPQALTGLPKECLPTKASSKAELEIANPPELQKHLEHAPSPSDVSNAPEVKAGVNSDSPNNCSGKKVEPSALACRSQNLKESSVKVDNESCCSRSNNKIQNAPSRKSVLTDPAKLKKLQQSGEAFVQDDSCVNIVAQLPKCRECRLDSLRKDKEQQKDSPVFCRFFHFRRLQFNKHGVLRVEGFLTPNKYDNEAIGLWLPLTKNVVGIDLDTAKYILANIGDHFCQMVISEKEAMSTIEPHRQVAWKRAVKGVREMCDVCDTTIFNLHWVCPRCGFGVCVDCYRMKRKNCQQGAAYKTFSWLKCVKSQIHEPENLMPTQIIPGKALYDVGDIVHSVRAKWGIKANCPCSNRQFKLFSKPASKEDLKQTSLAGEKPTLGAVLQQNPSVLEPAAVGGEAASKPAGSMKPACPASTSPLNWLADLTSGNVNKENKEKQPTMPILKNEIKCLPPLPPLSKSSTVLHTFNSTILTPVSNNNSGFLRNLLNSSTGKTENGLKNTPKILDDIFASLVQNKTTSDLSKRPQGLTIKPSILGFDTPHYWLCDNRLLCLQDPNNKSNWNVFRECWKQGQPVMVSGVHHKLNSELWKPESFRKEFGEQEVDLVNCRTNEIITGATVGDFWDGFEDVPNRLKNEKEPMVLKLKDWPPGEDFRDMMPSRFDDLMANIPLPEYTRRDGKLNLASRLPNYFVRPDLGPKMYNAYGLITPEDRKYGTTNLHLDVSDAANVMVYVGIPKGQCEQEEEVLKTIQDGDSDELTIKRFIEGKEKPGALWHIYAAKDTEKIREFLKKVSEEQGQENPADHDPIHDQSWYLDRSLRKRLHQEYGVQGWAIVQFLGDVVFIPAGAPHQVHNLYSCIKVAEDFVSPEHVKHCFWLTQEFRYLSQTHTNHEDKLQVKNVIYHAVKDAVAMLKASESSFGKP
The data set is described as follows: Western blot KDM3A degradation in HCP-1 cells. In kind it is cell-based.

For data set [2], the system named is Wnt target genes in SW480 cells. The data set can be described thus: RT-qPCR of Wnt target gene expression in SW480. In kind it is cell-based, human. An outline of the steps:
(§1)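 Cells in 6-well plates exposed to test compound for 16 h. Total RNA extracted; 1 μg reverse-transcribed with M-MuLV and random hexamers. SYBR Green qPCR for the named genes, quantified by 2ΔΔct against tubulin. Mean ± SD; unpaired two-tailed Student's t-test.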
In general terms: Quantitative PCR measures a nucleic acid by following its amplification.

Data set [3] deals with Wnt target genes in HCP-1 cells. The data set is described as follows: RT-qPCR of Wnt target gene expression in HCP-1. Type of data set: cell-based, human. In short, it runs like this:
as §1

The subject of data set [4] is SW480 cells. The data set can be described thus: Clonogenic assay SW480. Type of data set: cell-based, human. The note with it: SW480, 2 weeks. An outline of the steps: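 Cells kept in DMEM with 10% FBS and 1% pen–strep, seeded at 500 cells/well and dosed with test compound once attached. Medium refreshed every 3 days for 2 weeks. Colonies stained with 0.5% crystal violet and photographed. ED50 obtained by image analysis.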

The test system of data set [5] is ALDH^high-HCP-1 CSCs. The data set is described as follows: Tumor sphere formation assay HCP-1. In kind it is cell-based, human. To be noted: 2 weeks. An outline of the steps: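 Trypsinised cells passed through a 40 μm strainer and stained with ALDEFLUOR. ALDHHigh cells sorted by FACS, with DEAB-treated cells as gating control. Plated at 1000 cells/well on ultra-low attachment in serum-free MEBM containing 2% B27, 20 ng mL−1 EGF, 10 ng mL−1 FGF, 1 ng mL−1 hydrocortisone, 5 μg mL−1 insulin and 100 μM β-mercaptoethanol. Dosed 1 h after plating; medium renewed at 1 week. Spheres >40 μm counted at 2 weeks for ED50.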

The subject of data set [6] is ALDH^High-HCP-1 CSC-derived tumors. The data set is described as follows: In vivo tumor growth, ALDH^High-HCP-1 CSC xenograft. Further details: species or system mice. In short, it runs like this: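 NSG mice in 5 groups of 5. FACS-sorted ALDHHigh HCP-1 cells (2500 in Matrigel) injected subcutaneously into both flanks. Test compound given IP at 3, 10 or 35 mg kg−1, or IOX1 at 10 mg kg−1, in PBS/Kolliphor EL vehicle; controls got vehicle; 16 days. Body weight taken every other day, tumour volume on days 9, 13–16, tumour weight at sacrifice.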

Data set [7] has as its target T1, KDM3A. The data set can be described thus: IHC of HCP-1 xenograft tumors, KDM3A. In kind it is in vivo, mice. In short, it runs like this: (§2)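 Tumours came from ALDHHigh HCP-1 xenografts in NSG mice given test compound IP (3, 10 or 35 mg kg−1) for 16 days. Paraffin sections were deparaffinised and rehydrated, then antigen-unmasked. Peroxidase blocked; sections blocked 1 h in 10% goat serum. Primary antibody overnight at 4 °C, biotinylated secondary 30 min at RT, avidin–biotin peroxidase detection, hematoxylin counterstain.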

The subject of data set [8] is CCND1. The data set is described as follows: IHC of HCP-1 xenograft tumors, CCND1. In kind it is in vivo, mice. To be noted: HCP-1 xenograft tumor tissues. An outline of the steps:
as §2

Data set [9] can be described thus: Hepatic metabolism S9 fraction incubation, rat.
A short description of data set [10]: Hepatic metabolism S9 fraction incubation, human.
Where [11] appears, read: 0.1 μM, plus glutathione, UDPGA, PAPS, 37 °C.

The half-life is the time needed for the level to fall by half in the phase considered. On to `O=C1CCC(N2C(=O)c3cccc(NCCOCCOCCOCCOCCNC(=O)c4ccc(O)c5ncccc45)c3C2=O)C(=O)N1` (stereo not shown) [Compound 4, N-(14-((2-(2,6-Dioxopiperidin-3-yl)-1,3-dioxoisoindolin-4-yl)amino)-3,6,9,12-tetraoxatetradecyl)-8-hydroxyquinoline-5-carboxamide], for which the KDM3A degradation result in data set [1] was “potently induce KDM3A and KDM3B degradation”. For the same molecule, the “suppression of Wnt target gene expression (AXIN2, DKK1, CCND1)” value is given as at least 50% in data set [2] (SW480, 50 μM, 16-hour treatment, in most cases) and at least 50% in data set [3] (HCP-1, 50 μM, 16-hour treatment, in most cases). Also, the “expression of colorectal CSC signature genes (ASCL2, RNF43, ZNRF3, LGR5)” value in data set [2] (SW480, 16 hours) is reported as “strongly inhibited”; in [3] (HCP-1, 16 hours), “strongly inhibited”. Moreover, the colony formation result in [4] is “potently inhibited the colony formation”. For the same molecule, the “ED50 HCP-1 (tumor sphere formation)” value in data set [5] stood at 280 nM. The “tumor volume and tumor weight vs IOX1 group” value was “no significant change” in data set [6] (3 mg kg^−1 IP vs IOX1 10 mg kg^−1); “significantly decreased” in data set [6] (10 and 35 mg kg^−1 IP vs IOX1 10 mg kg^−1). Besides, the CSC-derived tumor growth result in data set [6] (3, 10, 35 mg kg^−1 IP, 16 days, vs vehicle) is reported as “significantly inhibited”. Further, the “body weight of mice” value in [6] (IP, 16 days) is given as “little impact on the body weight”. Also, the “KDM3A level (IHC) at high dose” value in [7] (35 mg kg^−1) is on record as “slight upregulation of KDM3A”. Further, in [7] (HCP-1 xenograft tumor tissues), the “KDM3A degradation in vivo (IHC)” value is “confirmed the PROTAC-induced KDM3A and KDM3B degradation in vivo”. For the same molecule, the “CCND1 expression (IHC)” value in data set [8] is recorded as “downregulated”. Further, in [9] (setting [11]), the “CLint Rat (liver, S9)” value turned out to be 34.5 µL/min/mg. The “t 1/2 Rat (liver, S9)” value in [9] (setting [11]) came out at 20.1 min. Besides, the “clearance classification, rat” value in [9] (CLint classification bands) is listed as “moderate clearance”. Moreover, the half-life at 0.1 μM in data set [9] (rat, s9, t 1/2 Rat (liver, S9), 0.1 μM, plus glutathione, UDPGA, PAPS, 37 °C) stood at 20 min; in data set [10] (human, s9, t 1/2 Human (liver, S9), 0.1 μM, plus glutathione, UDPGA, PAPS, 37 °C), 16 min. Besides, in data set [10] (setting [11]), the “CLint Human (liver, S9)” value came to 41.6 µL/min/mg. Besides, in [10] (setting [11]), the “t 1/2 Human (liver, S9)” value turned out to be 16.7 min. Also, the “clearance classification, human” value in data set [10] (CLint classification bands) is listed as “moderate clearance”.
